# Test results taken from paper PMC7114156 (Antiviral Research, 2009).
# Marks after values point to notes of the source that are not given here.
# How the values were obtained:
# W12 cells = assay: mRNA measurement by RT-qPCR in W12 cells; type: cell-based, human
# Outline: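 RNA was taken 0, 24 and 48 h after adding test compound; W12 cells were grown in 75 cm² flasks and washed in chilled PBS. 546 Pathway Set genes were run in quadruplicate by RT-qPCR: 10 μl reactions, primers 900 nM, probes 100 nM final. Ct was normalised to GAPDH, with dCt = Ct(control) − Ct(treated) and a two-sided t-test. Fold change was F = 2^dCt where p ≤ 0.05.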
# W12 20861 = assay: Growth of W12 20861; type: cell-based, human; settings: 72 h
# Outline: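 Cell lines carrying integrated viral genomes were plated in 96-well plates in medium with test compound. Growth was read by ATP luminescence (CellTiter-Glo) for HEK293 and WI38 VA13, and by MTS reduction (A490 after 2 h at 37 °C) for Namalwa, W12 20861, SiHa, Caski and HeLa. K and Imax came from a fit to a modified Hill equation.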
# [1] = W12 cells, 100 nM, 24 h, not significantly different from 1
# [2] = W12 cells, 100 nM, 48 h, not significantly different from 1
smiles,measurement,setting,value
"O=C(N[C@@H]1CCCc2c1[nH]c1ccc(Cl)cc21)c1ccccn1 [GSK983, N-[(1R)-6-Chloro-2,3,4,9-tetrahydro-1H-carbazol-1-yl]-2-pyridinecarboxamide]","Fold increase due to GSK983, OASL mRNA","W12 cells; W12 cells, 10 nM, 48 h",2.2 fold
same,"Fold increase due to GSK983, SNAP25 mRNA","W12 cells; W12 cells, 10 nM, 48 h",3.7 fold
same,"Fold increase due to GSK983, TLR5 mRNA","W12 cells; W12 cells, 10 nM, 48 h",1.7 fold
same,"Fold increase due to GSK983, TNFSF10 mRNA","W12 cells; W12 cells, 10 nM, 48 h",1.8 fold
same,"Fold increase due to GSK983, CCL5 mRNA","W12 cells; W12 cells, 100 nM, 24 h",3.1 fold
same,"Fold increase due to GSK983, CEL mRNA","W12 cells; W12 cells, 100 nM, 24 h",3.0 fold
same,"Fold increase due to GSK983, COL10A1 mRNA","W12 cells; W12 cells, 100 nM, 24 h",3.6 fold
same,"Fold increase due to GSK983, CPT1B mRNA","W12 cells; W12 cells, 100 nM, 24 h",3.2 fold
same,"Fold increase due to GSK983, CSF2 mRNA","W12 cells; W12 cells, 100 nM, 24 h",3.7 fold
same,"Fold increase due to GSK983, DCN mRNA","W12 cells; W12 cells, 100 nM, 24 h",2.3 fold
same,"Fold increase due to GSK983, DMPK mRNA","W12 cells; W12 cells, 100 nM, 24 h",2.9 fold
same,"Fold increase due to GSK983, FMOD mRNA","W12 cells; W12 cells, 100 nM, 24 h",1.7 fold
same,"Fold increase due to GSK983, IFI6 mRNA","W12 cells; W12 cells, 100 nM, 24 h",2.3 fold
same,"Fold increase due to GSK983, IFI16 mRNA","W12 cells; W12 cells, 100 nM, 24 h",1.3 fold
same,"Fold increase due to GSK983, IFI44 mRNA","W12 cells; W12 cells, 100 nM, 24 h",2.9 fold
same,"Fold increase due to GSK983, IFIT1 mRNA","W12 cells; W12 cells, 100 nM, 24 h",5.5 fold
same,"Fold increase due to GSK983, IL6 mRNA","W12 cells; W12 cells, 100 nM, 24 h",3.8 fold
same,"Fold increase due to GSK983, IL8 mRNA","W12 cells; W12 cells, 100 nM, 24 h",2.1 fold
same,"Fold increase due to GSK983, IRF3 mRNA","W12 cells; W12 cells, 100 nM, 24 h",1.5 fold
same,"Fold increase due to GSK983, IRF9 mRNA","W12 cells; W12 cells, 100 nM, 24 h",1.6 fold
same,"Fold increase due to GSK983, ISG15 mRNA","W12 cells; W12 cells, 100 nM, 24 h",4.3 fold
same,"Fold increase due to GSK983, LRP1 mRNA","W12 cells; W12 cells, 100 nM, 24 h",3.7 fold
same,"Fold increase due to GSK983, NR1H3 mRNA","W12 cells; W12 cells, 100 nM, 24 h",6.8 fold
same,"Fold increase due to GSK983, OAS1 mRNA","W12 cells; W12 cells, 100 nM, 24 h",2.2 fold
same,"Fold increase due to GSK983, OAS2 mRNA","W12 cells; W12 cells, 100 nM, 24 h",1.9 fold
same,"Fold increase due to GSK983, OASL mRNA","W12 cells; W12 cells, 100 nM, 24 h",6.7 fold
same,"Fold increase due to GSK983, TLR5 mRNA","W12 cells; W12 cells, 100 nM, 24 h",2.4 fold
same,"Fold increase due to GSK983, TNFSF10 mRNA","W12 cells; W12 cells, 100 nM, 24 h",4.3 fold
same,"Fold increase due to GSK983, ERN2 mRNA",W12 cells; [1],1.7 ^b fold
same,"Fold increase due to GSK983, LIFR mRNA",W12 cells; [1],1.3 ^b fold
same,"Fold increase due to GSK983, SNAP25 mRNA",W12 cells; [1],1.7 ^b fold
same,"Fold increase due to GSK983, CCL5 mRNA","W12 cells; W12 cells, 100 nM, 48 h",47.4 fold
same,"Fold increase due to GSK983, CEL mRNA","W12 cells; W12 cells, 100 nM, 48 h",10.6 fold
same,"Fold increase due to GSK983, COL10A1 mRNA","W12 cells; W12 cells, 100 nM, 48 h",2.4 fold
same,"Fold increase due to GSK983, CPT1B mRNA","W12 cells; W12 cells, 100 nM, 48 h",6.4 fold
same,"Fold increase due to GSK983, CSF2 mRNA","W12 cells; W12 cells, 100 nM, 48 h",4.9 fold
same,"Fold increase due to GSK983, DCN mRNA","W12 cells; W12 cells, 100 nM, 48 h",15.4 fold
same,"Fold increase due to GSK983, DMPK mRNA","W12 cells; W12 cells, 100 nM, 48 h",4.1 fold
same,"Fold increase due to GSK983, ERN2 mRNA","W12 cells; W12 cells, 100 nM, 48 h",2.8 fold
same,"Fold increase due to GSK983, FMOD mRNA","W12 cells; W12 cells, 100 nM, 48 h",2.5 fold
same,"Fold increase due to GSK983, IFI6 mRNA","W12 cells; W12 cells, 100 nM, 48 h",7.3 fold
same,"Fold increase due to GSK983, IFIT1 mRNA","W12 cells; W12 cells, 100 nM, 48 h",5.5 fold
same,"Fold increase due to GSK983, IL6 mRNA","W12 cells; W12 cells, 100 nM, 48 h",10.2 fold
same,"Fold increase due to GSK983, IL8 mRNA","W12 cells; W12 cells, 100 nM, 48 h",2.3 fold
same,"Fold increase due to GSK983, ISG15 mRNA","W12 cells; W12 cells, 100 nM, 48 h",9.3 fold
same,"Fold increase due to GSK983, LIFR mRNA","W12 cells; W12 cells, 100 nM, 48 h",2.2 fold
same,"Fold increase due to GSK983, LRP1 mRNA","W12 cells; W12 cells, 100 nM, 48 h",3.5 fold
same,"Fold increase due to GSK983, NR1H3 mRNA","W12 cells; W12 cells, 100 nM, 48 h",2.7 fold
same,"Fold increase due to GSK983, OAS1 mRNA","W12 cells; W12 cells, 100 nM, 48 h",5.0 fold
same,"Fold increase due to GSK983, OAS2 mRNA","W12 cells; W12 cells, 100 nM, 48 h",2.9 fold
same,"Fold increase due to GSK983, OASL mRNA","W12 cells; W12 cells, 100 nM, 48 h",10.9 fold
same,"Fold increase due to GSK983, SNAP25 mRNA","W12 cells; W12 cells, 100 nM, 48 h",4.7 fold
same,"Fold increase due to GSK983, TLR5 mRNA","W12 cells; W12 cells, 100 nM, 48 h",3.1 fold
same,"Fold increase due to GSK983, TNFSF10 mRNA","W12 cells; W12 cells, 100 nM, 48 h",8.4 fold
same,"Fold increase due to GSK983, IFI16 mRNA",W12 cells; [2],1.2 ^b fold
same,"Fold increase due to GSK983, IRF3 mRNA",W12 cells; [2],1.2 ^b fold
same,Number of genes of the Pathway Set with significant increases in expression,"W12 cells; W12 cells, at both 10 and 100 nM, 546 genes",22 genes
same,"Expression of the three interferons (alpha, beta, and gamma), PKR and Mx1",W12 cells; data not shown,not induced
same,EC50,"W12 20861; Homo sapiens, read-out: K, Growth, MTS",25 ± 9 nM
same,"Imax, Growth, MTS","W12 20861; W12 20861, HPV16 integrated",35 ± 2.8%
